# Reference: ChEMBL document CHEMBL1152866, “Modulation of gene expression via disruption of NF-kappaB signaling by a bacterial small molecule” (Science, 2008)
# Calls of active or inactive are those of the source. The calls are words filed in the database; no cut-off is given here.
# Tests used:
# Macrophage [1] = assay: Inhibition of LPS-induced IL-12beta mRNA expression in mouse alveolar macrophages after 90 mins by Northern blot analysis; format: functional, cell-based
# [2] = target: MAP kinase p38 (Homo sapiens) (UniProt O15264+Q15759+Q16539+P53778); assay: Inhibition of LPS-induced p38 phosphorylation in human THP1 cells measured up to 120 mins by Western blot analysis; format: cell-based; conditions: THP-1
# MEF [3] = assay: Inhibition of TNF-induced IkappaBbeta expression in mouse MEF up to 120 mins by Western blot analysis; format: functional, cell-based
# BMDM [4] = assay: Inhibition of heat-killed Staphylococcus aureus-induced MCP-1 mRNA expression in mouse BMDM by Northern blot analysis; format: functional, cell-based
# Mus musculus [5] = species: Mus musculus; assay: Effect on IKK activity in LPS-induced mouse BMDM assessed as induction of phosphorylation of p38 treated 2 hrs after LPS challenge measured up to 120 mins by immunoblot analysis
# PBMC = assay: Inhibition of LPS-induced IkappaBalpha mRNA expression in human PBMC up to 50 uM by Northern blot analysis; format: functional, cell-based
# Mus musculus [6] = species: Mus musculus; assay: Inhibition of LPS-induced IKK activity in mouse BMDM assessed as GST-IkappaBalpha phosphorylation after 5 mins by immunoprecipitation kinase assay
# BMDM [7] = assay: Inhibition of LPS-induced IL-12beta mRNA expression in mouse BMDM up to 3 hrs by Northern blot analysis; format: functional, cell-based
# [8] = target: T1, Inhibitor of nuclear factor kappa-B kinase subunit alpha (Mus musculus) (UniProt Q60680); assay: Inhibition of TNF-induced IkappaBalpha phosphorylation in mouse MEF up to 120 mins by Western blot analysis
# T1 sequence (whole entry): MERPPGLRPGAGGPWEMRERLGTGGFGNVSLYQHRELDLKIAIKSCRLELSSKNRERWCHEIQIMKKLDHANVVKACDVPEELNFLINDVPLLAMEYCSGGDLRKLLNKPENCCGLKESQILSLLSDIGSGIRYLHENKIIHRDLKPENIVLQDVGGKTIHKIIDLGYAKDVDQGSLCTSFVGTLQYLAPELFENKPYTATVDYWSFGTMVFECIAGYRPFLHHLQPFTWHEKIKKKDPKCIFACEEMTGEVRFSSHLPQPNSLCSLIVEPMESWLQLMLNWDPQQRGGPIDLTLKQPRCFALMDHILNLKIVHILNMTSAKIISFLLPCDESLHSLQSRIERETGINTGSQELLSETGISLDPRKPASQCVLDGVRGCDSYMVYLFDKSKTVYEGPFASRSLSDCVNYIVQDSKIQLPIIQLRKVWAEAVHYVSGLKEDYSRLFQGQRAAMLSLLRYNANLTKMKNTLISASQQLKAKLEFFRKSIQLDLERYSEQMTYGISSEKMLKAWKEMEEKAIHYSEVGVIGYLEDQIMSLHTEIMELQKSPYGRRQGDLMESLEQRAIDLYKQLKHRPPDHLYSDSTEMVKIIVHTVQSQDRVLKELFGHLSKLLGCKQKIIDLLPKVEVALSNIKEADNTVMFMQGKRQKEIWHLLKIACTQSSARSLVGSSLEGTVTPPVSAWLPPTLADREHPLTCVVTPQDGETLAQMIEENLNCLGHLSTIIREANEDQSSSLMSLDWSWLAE
# MEF [9] = assay: Inhibition of LPS-induced IkappaBalpha mRNA expression in MEF after 90 mins by Northern blot analysis; format: functional, cell-based; conditions: Mus musculus
# Mus musculus [10] = species: Mus musculus; assay: Suppression of LPS-induced TNF expression in C57BL/6 transgenic mouse bearing IkappaBalpha-reporter after 2 hrs by luciferase reporter gene assay; format: functional, organism-based
# Outline: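 Animals received an injection of vehicle, LPS, C12, or LPS plus C12. Whole-animal bioluminescence was recorded 2 hours after injection as the read-out of reporter activity.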
# BMDM [11] = assay: Inhibition of LPS-induced IkappaBalpha mRNA expression in mouse BMDM up to 3 hrs by Northern blot analysis; format: functional, cell-based
# BMDM [12] = assay: Inhibition of heat-killed Staphylococcus aureus-induced IL1-beta mRNA expression in mouse BMDM by Northern blot analysis; format: functional
# WI-38 = assay: Induction of apoptosis in TNF-stimulated human WI38 fibroblast assessed as PARP cleavage after 2 hrs by Western blot analysis; format: functional, cell-based
# Outline: (§1)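 WI38 lung fibroblasts and bronchial epithelial cells were stimulated for 2 hours. The same Western blot was probed for PARP cleavage, total IκBα and phosphorylated IκBα.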
# [13] = target: T2, Inhibitor of nuclear factor kappa-B kinase subunit alpha (Homo sapiens) (UniProt O15111); assay: Inhibition of IkappaBalpha phosphorylation in human bronchial epithelial cells assessed after 2 hrs by Western blot analysis; format: cell-based; conditions: Epithelial cell; outline: as §1
# T2 sequence (whole entry): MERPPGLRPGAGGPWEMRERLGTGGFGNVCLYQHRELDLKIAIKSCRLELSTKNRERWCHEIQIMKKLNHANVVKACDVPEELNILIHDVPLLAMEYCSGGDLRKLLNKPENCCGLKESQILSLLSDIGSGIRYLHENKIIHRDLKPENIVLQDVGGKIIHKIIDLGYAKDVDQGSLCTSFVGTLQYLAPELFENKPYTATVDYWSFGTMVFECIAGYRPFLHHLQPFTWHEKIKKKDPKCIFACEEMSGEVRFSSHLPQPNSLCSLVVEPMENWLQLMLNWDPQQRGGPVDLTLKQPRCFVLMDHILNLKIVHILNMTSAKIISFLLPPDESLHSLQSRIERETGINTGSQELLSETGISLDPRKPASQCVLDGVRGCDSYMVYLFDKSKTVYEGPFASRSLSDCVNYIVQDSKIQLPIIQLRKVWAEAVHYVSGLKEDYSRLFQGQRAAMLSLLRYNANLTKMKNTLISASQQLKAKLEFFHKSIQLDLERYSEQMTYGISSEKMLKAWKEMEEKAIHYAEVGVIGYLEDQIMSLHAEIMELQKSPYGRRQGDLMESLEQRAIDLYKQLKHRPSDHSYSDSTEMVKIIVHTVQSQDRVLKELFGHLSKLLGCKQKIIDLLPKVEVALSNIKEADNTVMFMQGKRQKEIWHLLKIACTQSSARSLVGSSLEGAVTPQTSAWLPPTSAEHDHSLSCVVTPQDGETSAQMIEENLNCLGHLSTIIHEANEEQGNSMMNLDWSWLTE
# BMDM [14] = assay: Inhibition of heat-killed Staphylococcus aureus-induced c-jun mRNA expression in mouse BMDM by Northern blot analysis; format: functional, cell-based
# [15] = target: MAP kinase p38 (Mus musculus) (UniProt P47811+O08911+Q9WUI1+Q9Z1B7); assay: Inhibition of LPS-induced p38 phosphorylation in mouse BMDM measured up to 120 mins by Western blot analysis
# BMDM [16] = assay: Inhibition of LPS-induced IkappaBalpha expression in mouse BMDM measured up to 120 mins by Western blot analysis; format: functional, cell-based
# Mus musculus [17] = species: Mus musculus; assay: Inhibition of IKK activity in LPS-induced mouse BMDM assessed as reduction in phosphorylation of RelA treated 2 hrs after LPS challenge measured up to 120 mins by immunoblot analysis
# Macrophage [18] = assay: Inhibition of LPS-induced IkappaBalpha mRNA expression in mouse C57BL/6 mouse alveolar macrophages up to 50 uM by Northern blot analysis; format: functional, cell-based
# MEF [19] = assay: Effect on TNF-induced IkappaBalpha mRNA expression in MEF by Northern blot analysis; format: functional, cell-based; conditions: Mus musculus
structure (smiles),measurement,setting,value
CCCCCCCCCC(=O)CC(=O)N[C@H]1CCOC1=O,Activity,Macrophage [1],Dose-dependent effect
same,Activity,[2],Active
same,Activity,MEF [3],Active
same,Activity,BMDM [4],Active
same,Activity,Mus musculus [5],Active
same,Activity,PBMC,Active
same,Activity,Mus musculus [6],Active
same,Activity,BMDM [7],Dose-dependent effect
same,Activity,[8],Active
same,Activity,MEF [9],Dose-dependent effect
same,Activity,Mus musculus [10],Active
same,Activity,BMDM [11],Dose-dependent effect
same,Activity,BMDM [12],Active
same,Activity,WI-38,Active
same,Activity,[13],Active
same,Activity,BMDM [14],Active
same,Activity,[15],inactive
same,Activity,BMDM [16],Active
same,Activity,Mus musculus [17],Active
same,Activity,Macrophage [18],Active
same,Activity,MEF [19],Active
